Assay results: ChEMBL document CHEMBL4196148, “Antibacterial Prenylated Isoflavonoids from the Stems of Millettia extensa” (2018)
In brackets after ≈: the same amount, converted by molar mass. Activity calls are given as the source filed them. The rule behind the calls is not given here.

Experiments:
[1] = system: Staphylococcus epidermidis; assay: Antibacterial activity against Staphylococcus epidermidis ATCC 12228 by 2-fold serial dilution method; type: functional
Outline: (§1)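 MICs determined following Clinical and Laboratory Standards Institute recommendations, reported in μg/mL.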

Staphylococcus aureus [2] = assay: Antibacterial activity against Staphylococcus aureus TISTR 1466 by 2-fold serial dilution method; type: functional; outline: as §1
Salmonella typhimurium = assay: Antibacterial activity against Salmonella typhimurium TISTR 781 by 2-fold serial dilution method; type: functional, Salmonella enterica subsp. enterica serovar Typhimurium; outline: as §1
Pseudomonas aeruginosa = assay: Antibacterial activity against Pseudomonas aeruginosa TISTR 292 by 2-fold serial dilution method; type: functional; outline: as §1
Bacillus subtilis [3] = assay: Antibacterial activity against Bacillus subtilis TISTR 008 by 2-fold serial dilution method; type: functional, Bacillus spizizenii; outline: as §1
[4] = system: Staphylococcus epidermidis; assay: Antibacterial activity against Staphylococcus epidermidis ATCC 12228 at >128 ug/ml by 2-fold serial dilution method; type: functional, organism-based; outline: as §1
Bacillus subtilis [5] = assay: Antibacterial activity against Bacillus subtilis TISTR 008 at >128 ug/ml by 2-fold serial dilution method; type: functional, organism-based; details: Bacillus spizizenii; outline: as §1
Staphylococcus aureus [6] = assay: Antibacterial activity against Staphylococcus aureus TISTR 1466 at >128 ug/ml by 2-fold serial dilution method; type: functional, organism-based; outline: as §1

| Molecule | MIC [1] [µg/mL] | MIC (Staphylococcus aureus [2]) [µg/mL] | MIC (Salmonella typhimurium; Salmonella enterica) [µg/mL] | MIC (Pseudomonas aeruginosa) [µg/mL] | MIC (Bacillus subtilis [3]) [µg/mL] | Activity [4] | Activity (Bacillus subtilis [5]) | Activity (Staphylococcus aureus [6]) | MIC (Salmonella typhimurium; Salmonella enterica subsp. enterica serovar Typhimurium) [µg/mL] |
| --- | --- | --- | --- | --- | --- | --- | --- | --- | --- |
| CC(C)=CCc1c2c(c3occ(-c4ccc(O)cc4O)c(=O)c3c1O)C=CC(C)(C)O2 | 2 (≈ 4.76 µM) | 2 (≈ 4.76 µM) | 128 (≈ 304 µM) | 128 (≈ 304 µM) | 2 (≈ 4.76 µM) |  |  |  |  |
| COc1cc(OC)c(-c2coc3cc4c(c(O)c3c2=O)C=CC(C)(C)O4)cc1OC |  |  | 128 (≈ 312 µM) | 128 (≈ 312 µM) |  | inactive | inactive | inactive |  |
| CN[C@H](CC(C)C)C(=O)N[C@H]1C(=O)N[C@@H](CC(N)=O)C(=O)N[C@H]2C(=O)N[C@H]3C(=O)N[C@H](C(=O)N[C@H](C(=O)O)c4cc(O)cc(O)c4-c4cc3ccc4O)[C@H](O)c3ccc(c(Cl)c3)Oc3cc2cc(c3O[C@@H]2O[C@H](CO)[C@@H](O)[C@H](O)[C@H]2O[C@H]2C[C@](C)(N)[C@H](O)[C@H](C)O2)Oc2ccc(cc2Cl)[C@H]1O [VANCOMYCIN] | 0.25 (≈ 0.173 µM) | 0.25 (≈ 0.173 µM) |  |  | 0.25 (≈ 0.173 µM) |  |  |  |  |
| Oc1ccc2c(c1)OC[C@H]1c3cc4c(cc3O[C@@H]21)OCO4 [MAACKIAIN] |  |  | 128 (≈ 450 µM) | 128 (≈ 450 µM) |  | inactive | inactive | inactive |  |
| CC(C)=CCc1c2c(c(O)c3c(=O)c(-c4ccc(O)cc4)coc13)C=CC(C)(C)O2 [WARANGALONE] | 4 (≈ 9.89 µM) | 2 (≈ 4.94 µM) | 128 (≈ 316 µM) | 128 (≈ 316 µM) | 2 (≈ 4.94 µM) |  |  |  |  |
| CC(C)=CCc1c2c(c(O)c3c(=O)c(-c4ccc(O)cc4O)coc13)C=CC(C)(C)O2 | 2 (≈ 4.76 µM) | 2 (≈ 4.76 µM) | 128 (≈ 304 µM) | 128 (≈ 304 µM) | 2 (≈ 4.76 µM) |  |  |  |  |
| CC(C)=CCc1c2c(c(O)c3c(=O)c(-c4ccc(O)c(O)c4)coc13)C=CC(C)(C)O2 [AURICULASIN] | 4 (≈ 9.51 µM) | 4 (≈ 9.51 µM) | 128 (≈ 304 µM) | 128 (≈ 304 µM) | 8 (≈ 19 µM) |  |  |  |  |
| C=C(C)[C@@H]1Cc2c(cc(O)c3c2O[C@H]2COc4cc(OC)c(OC)cc4[C@H]2C3=O)O1 |  |  | 128 (≈ 312 µM) | 128 (≈ 312 µM) |  | inactive | inactive | inactive |  |
| CC(C)=CCC1=C(O)c2c(occ(-c3ccc(O)cc3O)c2=O)C(CC=C(C)C)(CC=C(C)C)C1=O | 2 (≈ 4.08 µM) | 2 (≈ 4.08 µM) | 128 (≈ 261 µM) | 128 (≈ 261 µM) | 2 (≈ 4.08 µM) |  |  |  |  |
| CC(C)=CCOc1ccc(-c2coc3cc4c(c(O)c3c2=O)C=CC(C)(C)O4)c(O)c1 |  |  | 128 (≈ 304 µM) | 128 (≈ 304 µM) |  | inactive | inactive | inactive |  |
| CC(C)=CCOc1ccc(-c2coc3cc4c(c(O)c3c2=O)C=CC(C)(C)O4)cc1 |  |  | 128 (≈ 316 µM) | 128 (≈ 316 µM) |  | inactive | inactive | inactive |  |
| GENTAMICIN |  |  |  | 2 |  |  |  |  | 0.25 |
